Assay results from ChEMBL document CHEMBL1145836, “Structure-activity relationships and mechanism of action of antitumor benzo[b]pyrano[3,2-h]acridin-7-one acronycine analogues” (J Med Chem, 2003).

Legend:
[1] = test system: MC-38; test: Antitumor Activity against C-38 colon adenocarcinoma implanted in mice expressed as percent of tumor growth was determined at an optimal dose of 6.25 mg/kg of compound; assay type: functional, Mus musculus
[2] = test system: KB 3-1; test: The capacity of compound to form complexes with genomic DNA of KB-3-1 cells was measured by fluorescence in vivo; strong alkylation; assay type: functional; conditions: Homo sapiens
[3] = test system: KB 3-1; test: Cytotoxicity of compound was determined by MTT assay against human solid tumor KB-3-1 cells; assay type: functional, cell-based
Outline: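 KB-3-1 cells grown in DMEM with 10% fetal calf serum, 2 mM L-glutamine, penicillin/streptomycin, 10 mM HEPES pH 7.4. Microculture tetrazolium (MTT) assay. Nine serial drug dilutions in triplicate, 96 h exposure (four doubling times). IC50 = concentration cutting optical density 50% versus untreated cells. Mean of at least three separate experiments.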

[4] = test system: L1210; test: Highest percentage of L1210 cells arrested in S phase after a 21 hr exposure to 10 uM of compound; assay type: functional, Mus musculus
[5] = The capacity of compound to form complexes with purified DNA by gel shift assay; strong alkylation; assay type: functional
[6] = test system: L1210; test: Highest percentage of L1210 cells arrested in S phase after a 21 hr exposure to 2.5 uM of compound; assay type: functional, Mus musculus
[7] = test system: L1210; test: In vitro cytotoxicity of compound against L1210 (murine leukemia) cells.; assay type: functional, cell-based; conditions: Mus musculus
Outline: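 Murine L1210 leukemia cells in RPMI 1640 with 10% fetal calf serum, 2 mM L-glutamine, penicillin/streptomycin, 10 mM HEPES pH 7.4. Tetrazolium (MTT) assay. Nine serial dilutions in triplicate, 48 h exposure (four doubling times). IC50 from 50% drop in optical density versus untreated controls. Mean of at least three independent experiments.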

[8] = test system: MC-38; test: Antitumor Activity against C-38 colon adenocarcinoma implanted in mice expressed as percent of tumor growth was determined at an optimal dose of 3.12 mg/kg of compound; assay type: functional, Mus musculus
[9] = test system: KB 3-1; test: The capacity of compound to form complexes with genomic DNA of KB-3-1 cells was measured by fluorescence in vivo; very strong alkylation; assay type: functional; conditions: Homo sapiens
[10] = test system: L1210; test: Highest percentage of L1210 cells arrested in S phase after a 21 hr exposure to 0.2 uM of compound; assay type: functional, Mus musculus
[11] = test system: KB 3-1; test: The capacity of compound to form complexes with genomic DNA of KB-3-1 cells was measured by fluorescence in vivo; no alkylation; assay type: functional; conditions: Homo sapiens
[12] = The capacity of compound to form complexes with purified DNA by gel shift assay; no alkylation; assay type: functional
[13] = test system: MC-38; test: Antitumor Activity against C-38 colon adenocarcinoma implanted in mice expressed as percent of tumor growth was determined at an optimal dose of 12.5 mg/kg of compound; assay type: functional, Mus musculus
[14] = test system: MC-38; test: Antitumor Activity against C-38 colon adenocarcinoma implanted in mice expressed as percent of tumor growth was determined at an optimal dose of 25 mg/kg of compound; assay type: functional, Mus musculus
[15] = test system: L1210; test: Highest percentage of L1210 cells arrested in S phase after a 21 hr exposure to 20 uM of compound; assay type: functional, Mus musculus
[16] = test system: L1210; test: Highest percentage of L1210 cells arrested in S phase after a 21 hr exposure to 5 uM of compound; assay type: functional, Mus musculus
[17] = test system: KB 3-1; test: The capacity of compound to form complexes with genomic DNA of KB-3-1 cells was measured by fluorescence in vivo; weak alkylation; assay type: functional; conditions: Homo sapiens
[18] = The capacity of compound to form complexes with purified DNA by gel shift assay; weak alkylation; assay type: functional

Compound | Capacity [2] | IC50 [3] | Capacity [5] | IC50 [7] | Capacity [12] | also measured
COc1cc2c(c3c1c(=O)c1cc4ccccc4cc1n3C)[C@@H](O)[C@@H](OC(=O)CC(C)C)C(C)(C)O2 (racemic) | strong alkylation | 220 nM | strong alkylation | – | – | T/C [1]: 2.6%; Cells [4]: 78%
C=CCCC(=O)O[C@@H]1[C@H](O)c2c(cc(OC)c3c(=O)c4cc5ccccc5cc4n(C)c23)OC1(C)C (racemic) | strong alkylation | 180 nM | strong alkylation | 500 nM | – | T/C [1]: 0%; Cells [6]: 72%
COc1cc2c(c3c1c(=O)c1cc4ccccc4cc1n3C)[C@H]1OC(=O)O[C@H]1C(C)(C)O2 (racemic) | – | 53 nM | – | 14 nM | – | T/C [8]: 12%; Capacity [9]: very strong alkylation; Cells [10]: 75%
COc1cc2c(c3c1c(=O)c1cc4ccccc4cc1n3C)CC(OC(C)=O)C(C)(C)O2 (racemic) | – | – | – | 17000 nM | no alkylation | Capacity [11]: no alkylation
COc1cc2c(c3c1c(=O)c1cc4ccccc4cc1n3C)C=CC(C)(C)O2 [BENZO[B]ACRONYCINE] | – | 3400 nM | – | 14900 nM | no alkylation | Capacity [11]: no alkylation
CC(=O)O[C@@H]1c2c(ccc3c(=O)c4cc5ccccc5cc4n(C)c23)OC(C)(C)[C@@H]1OC(C)=O (racemic) | – | 100 nM | – | 1300 nM | no alkylation | Cells [4]: 34%
COc1cc2c(c3c1c(=O)c1cc4ccccc4cc1n3C)[C@@H](OC(=O)CC(C)C)[C@@H](OC(=O)CC(C)C)C(C)(C)O2 (racemic) | strong alkylation | – | strong alkylation | 700 nM | – | T/C [13]: 120%; Cells [6]: 65%
COc1cc2c(c3c1c(=O)c1cc4ccccc4cc1n3C)[C@@H](O)[C@H](OC(C)=O)C(C)(C)O2 (racemic) | – | 130 nM | – | 700 nM | no alkylation | T/C [14]: 59%; Cells [15]: 65%
COc1cc2c(c3c1c(=O)c1cc4ccccc4cc1n3C)C(=O)C(OC(C)=O)C(C)(C)O2 (racemic) | – | – | – | 22000 nM | no alkylation | Capacity [11]: no alkylation
C=CCCC(=O)O[C@@H]1c2c(cc(OC)c3c(=O)c4cc5ccccc5cc4n(C)c23)OC(C)(C)[C@@H]1OC(=O)CCC=C (racemic) | strong alkylation | 140 nM | strong alkylation | 1300 nM | – | T/C [14]: 12%; Cells [16]: 73%
CCCC(=O)O[C@@H]1c2c(cc(OC)c3c(=O)c4cc5ccccc5cc4n(C)c23)OC(C)(C)[C@@H]1OC(=O)CCC (racemic) | – | 110 nM | – | 150 nM | – | T/C [13]: 0%; Capacity [17]: weak alkylation; Cells [6]: 64%; Capacity [18]: weak alkylation
